≈ marks a conversion by molar mass, not a printed value.
Assays:
Type in all cases: functional
[1] = system: Escherichia coli; assay: Antibacterial activity against Escherichia coli ATCC […]
Procedure, shortened: (§1)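 MICs were determined by broth microdilution following NCCLS guidelines. The test panel includes erythromycin-susceptible strains and erythromycin-resistant strains with constitutive or inducible MLSB phenotypes or with efflux resistance.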

[2] = system: Staphylococcus aureus; assay: Antibacterial activity against Staphylococcus aureus PSCB-0330; procedure, shortened: as §1
[3] = system: Enterococcus faecalis; assay: Antibacterial activity against Enterococcus faecalis ATCC 29212; procedure, shortened: as §1
[4] = system: Haemophilus influenzae; assay: Antibacterial activity against Haemophilus influenzae ATCC 49247; procedure, shortened: as §1
[5] = system: Streptococcus pneumoniae; assay: Antibacterial activity against Streptococcus pneumoniae PSCB-0541; procedure, shortened: as §1
[6] = system: Staphylococcus aureus; assay: Antibacterial activity against Staphylococcus aureus ATCC 13709; procedure, shortened: as §1
[7] = system: Streptococcus pyogenes; assay: Antibacterial activity against Streptococcus pyogenes PSCB-0543; procedure, shortened: as §1
[8] = system: Streptococcus pyogenes; assay: Antibacterial activity against Streptococcus pyogenes PSCB-0545; procedure, shortened: as §1
[9] = system: Staphylococcus aureus; assay: Antibacterial activity against Staphylococcus aureus PSCB-0331; procedure, shortened: as §1
[10] = system: Staphylococcus aureus; assay: Antibacterial activity against Staphylococcus aureus PSCB-0538; procedure, shortened: as §1

SMILES | MIC [1] | MIC [2] | MIC [3] | MIC [4] | MIC [5] | MIC [6] | MIC [7] | MIC [8] | MIC [9] | MIC [10]
CC[C@H]1OC(=O)C[C@@H](O)[C@H](C)[C@@H](OC2OC(C)C(O)C(=O)C2O)[C@@H](CC=O)C[C@@H](C)C(=O)/C=C/C(C)=C/[C@@H]1COC1OC(C)C(O)C(OC)C1OC (some centres undefined) | > 128 µg/mL | > 128 µg/mL |  |  |  |  |  |  |  | 
CC[C@H]1O/C(O)=C/C(=O)[C@H](C)[C@@H](OC2OC(C)C(O)C(N(C)C)C2O)[C@@H](CC=O)C[C@@H](C)C(=O)CCC(C)C[C@@H]1COC1OC(C)C(O)C(OC)C1OC (some centres undefined) | > 128 µg/mL | > 128 µg/mL | > 128 µg/mL | > 128 µg/mL | 64 µg/mL (≈ 82.7 µM) | 8 µg/mL (≈ 10.3 µM) | 8 µg/mL (≈ 10.3 µM) | 1 µg/mL (≈ 1.29 µM) | 8 µg/mL (≈ 10.3 µM) | 16 µg/mL (≈ 20.7 µM)
CCOC(=O)/C=C/C[C@H]1C[C@@H](C)C(=O)/C=C/C(C)=C/[C@H](COC2OC(C)C(O)C(OC)C2OC)[C@@H](CC)OC(=O)C[C@@H](OC(=O)Cc2ccc([N+](=O)[O-])cc2)[C@H](C)[C@H]1OC1OC(C)C(O)C(N(C)C)C1O (some centres undefined) | > 128 µg/mL | > 128 µg/mL | 2 µg/mL (≈ 1.99 µM) | 8 µg/mL (≈ 7.96 µM) | 4 µg/mL (≈ 3.98 µM) | < 0.25 µg/mL | 2 µg/mL (≈ 1.99 µM) | 0.5 µg/mL (≈ 0.497 µM) | 0.5 µg/mL (≈ 0.497 µM) | 0.25 µg/mL (≈ 0.249 µM)
CC[C@H]1OC(=O)C[C@@H](O)[C@H](C)[C@@H](O[C@@H]2O[C@H](C)[C@@H](O[C@H]3C[C@@](C)(O)[C@@H](O)[C@H](C)O3)[C@H](N(C)C)[C@H]2O)[C@@H](CC=O)C[C@@H](C)C(=O)/C=C/C(C)=C/[C@@H]1CO[C@@H]1O[C@H](C)[C@@H](O)[C@@H](OC)[C@H]1OC [TYLOSIN] | 64 µg/mL (≈ 69.9 µM) | > 128 µg/mL | 1 µg/mL (≈ 1.09 µM) | 8 µg/mL (≈ 8.73 µM) | 0.5 µg/mL (≈ 0.546 µM) | 1 µg/mL (≈ 1.09 µM) | 1 µg/mL (≈ 1.09 µM) | 0.5 µg/mL (≈ 0.546 µM) | 1 µg/mL (≈ 1.09 µM) | 0.5 µg/mL (≈ 0.546 µM)
CC[C@H]1OC(=O)/C=C\[C@H](C)[C@@H](OC2OC(C)C(O)C(N(C)C)C2O)[C@@H](CC=O)C[C@@H](C)C(=O)/C=C/C(C)=C/[C@@H]1COC1OC(C)C(O)C(OC)C1OC (some centres undefined) | > 128 µg/mL | > 128 µg/mL | 8 µg/mL (≈ 10.6 µM) | 4 µg/mL (≈ 5.31 µM) | 2 µg/mL (≈ 2.65 µM) | 0.5 µg/mL (≈ 0.663 µM) | 2 µg/mL (≈ 2.65 µM) | 1 µg/mL (≈ 1.33 µM) | 1 µg/mL (≈ 1.33 µM) | 4 µg/mL (≈ 5.31 µM)
CC[C@H]1O/C(O)=C/C(=O)[C@H](C)[C@@H](OC2OC(C)C(O)C(N(C)C)C2O)[C@@H](C/C=C/C(=O)OC)C[C@@H](C)C(=O)/C=C/C(C)=C/[C@@H]1COC1OC(C)C(O)C(OC)C1OC (some centres undefined) | > 128 µg/mL | > 128 µg/mL | 4 µg/mL (≈ 4.84 µM) | 128 µg/mL (≈ 155 µM) | 32 µg/mL (≈ 38.7 µM) | 2 µg/mL (≈ 2.42 µM) | 4 µg/mL (≈ 4.84 µM) | 4 µg/mL (≈ 4.84 µM) | 2 µg/mL (≈ 2.42 µM) | 2 µg/mL (≈ 2.42 µM)

More lines, now with the values ahead:

MIC [1] | MIC [2] | MIC [3] | MIC [4] | MIC [5] | MIC [6] | MIC [7] | MIC [8] | MIC [9] | MIC [10] | SMILES
> 128 µg/mL | > 128 µg/mL | > 128 µg/mL | 128 µg/mL (≈ 157 µM) | > 128 µg/mL | > 128 µg/mL | > 128 µg/mL | 128 µg/mL (≈ 157 µM) | > 128 µg/mL | > 128 µg/mL | CC[C@H]1OC(=O)C[C@@H](O)[C@H](C)[C@@H](OC2OC(C)C(O)C(N(C)C)C2O)[C@@H](C/C=C/C(=O)O)C[C@@H](C)C(=O)/C=C/C(C)=C/[C@@H]1COC1OC(C)C(O)C(OC)C1OC (some centres undefined)
128 µg/mL (≈ 166 µM) | > 128 µg/mL | 1 µg/mL (≈ 1.3 µM) | 4 µg/mL (≈ 5.18 µM) | 1 µg/mL (≈ 1.3 µM) | 1 µg/mL (≈ 1.3 µM) | 1 µg/mL (≈ 1.3 µM) | 0.5 µg/mL (≈ 0.648 µM) | 1 µg/mL (≈ 1.3 µM) | 1 µg/mL (≈ 1.3 µM) | CC[C@H]1OC(=O)C[C@@H](O)[C@H](C)[C@@H](O[C@@H]2O[C@H](C)[C@@H](O)[C@@H](N(C)C)[C@H]2O)[C@@H](CC=O)C[C@@H](C)C(=O)/C=C/C(C)=C/[C@@H]1CO[C@@H]1O[C@H](C)[C@@H](O)[C@@H](OC)[C@H]1OC
> 128 µg/mL | > 128 µg/mL |  |  |  |  |  |  |  |  | CC[C@H]1OC(=O)C[C@H](O)[C@H](C)[C@@H](OC2OC(C)C(O)C(N(C)C)C2O)[C@@H](C/C=C/C(=O)OC)C[C@@H](C)C(=O)/C=C/C(C)=C/[C@@H]1COC1OC(C)C(O)C(OC)C1OC (some centres undefined)
